From the array DNA melting data of Ke et al. (doi:10.1101/2024.01.08.574731) come the findings set out here.

Data set [1] in a line: folding enthalpy; higher = less favourable; fluorescence melt of hairpins on a sequencing array, two-state fit. The following applies: sodium 0.088 M. The method, boiled down:
(§1)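 Cy3 signals were normalised both to pre-quench Cy3 and to control constructs. They came from library hairpins carrying annealed Cy3 and quencher oligos on a sequenced MiSeq flow cell, imaged in 50 mM Na-HEPES pH 8.0, 25 mM NaCl, in 2.5 °C steps up to 60 °C. Bootstrapped two-state fits gave melting temperature and folding enthalpy, and four replicates were combined by inverse variance. Fitted temperatures were then raised by 9.35 °C to match UV melts.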

Data set [2] in a line: melting temperature; fluorescence melt of hairpins on a sequencing array, two-state fit, raised by 9.35 °C to match UV melts. The following applies: sodium 0.088 M. In a few lines: as §1

In the case of GATTATGAAAATAATC ((((((....)))))), the folding enthalpy in data set [1] is -29.5 kcal/mol. Also, the Tm in data set [2] came to 40.1 °C.
Regarding GATTATGGAAACATAGTC ((.((((....)))).)), in data set [1], the folding enthalpy is -16.8 kcal/mol. Besides, the Tm in data set [2] is 31.7 °C.
For GATTCAGGAAACCGAATC (((((.(....).))))) the same measures were -26.2 kcal/mol and 36 °C.
For GATTCAGGAAACTGAATC (((((((....))))))) the same measures were -36.9 kcal/mol and 55.7 °C.
For GATTCCCGAAAGGGTATC (((.(((....))).))) the same measures were -23.4 kcal/mol and 45.6 °C.
For GATTCCGAAAGGAATATC ((((((....)))..))), the folding enthalpy in data set [1] was -17.4 kcal/mol. Besides, in data set [2], the Tm was 46.6 °C.
For the sequence GATTCCGGAAACAGAATC (((((.(....).))))), in data set [1], the folding enthalpy was -23.4 kcal/mol. In addition, the Tm in data set [2] turned out to be 32.1 °C.
For GATTCCGGAAACGGAATC (((((((....))))))) the same measures were -42.5 kcal/mol and 64.7 °C.
The corresponding values for GATTCCGGAAACGGAGTC ((.((((....)))).)) are -23.8 kcal/mol and 47.6 °C.
For GATTCGCGAAAGCGATC (((.(((....)))))), the folding enthalpy in data set [1] was -11.6 kcal/mol. Moreover, the Tm in data set [2] is 44.5 °C.
Take GATTCGCGAAAGCGCATC (((.(((....))).))): the folding enthalpy in data set [1] was -21.5 kcal/mol. The Tm in data set [2] was 42.7 °C.
With GATTCGGGAAACCAAATC ((((.((....)).)))), the folding enthalpy in data set [1] was -22.3 kcal/mol. The Tm in data set [2] worked out at 30.1 °C.
As for GATTCGGGAAACCGAGTC ((.((((....)))).)), the folding enthalpy in data set [1] was -28 kcal/mol. For the same sequence, the Tm in data set [2] came out at 46.7 °C.
The corresponding values for GATTCGGGAAACTGGATC (((.(.(....).).))) are -24.2 kcal/mol and 30.8 °C.
For GATTCTGGAAACAGGATC (((.(((....))).))), the folding enthalpy in data set [1] was -37.1 kcal/mol. Besides, in data set [2], the Tm was 42.7 °C.
The corresponding values for GATTCTGGAAACGGAATC (((((.(....).))))) are -37.2 kcal/mol and 44.4 °C.
For GATTGACCGAAAGGTATC (((..(((....)))))), the folding enthalpy in data set [1] was -11.6 kcal/mol. In addition, the Tm in data set [2] was 28.5 °C.
The corresponding values for GATTGAGGAAACTCGATC (((.(((....))).))) are -33.1 kcal/mol and 43.2 °C.
For GATTGAGGAAACTTGATC (((..((....))..))) the same measures were -7.66 kcal/mol and 22.4 °C.
The corresponding values for GATTGCCCGAAAGGGATC (((..(((....)))))) are -7.39 kcal/mol and 25.8 °C.
GATTGCGCGAAAGCGATC (((..(((....)))))): the folding enthalpy in data set [1] is -9.1 kcal/mol. In addition, in data set [2], the Tm turned out to be 32 °C.
For GATTGCGGAAACGCGATC (((.(((....))).))) the same measures were -30.7 kcal/mol and 57.5 °C.
The corresponding values for GATTGCGGAAACGTAGTC ((.(.((....)).).)) are -11.4 kcal/mol and 29.8 °C.
GATTGCGGAAACGTGATC (((..((....))..))): the folding enthalpy in data set [1] was -30.6 kcal/mol. In data set [2], the Tm was determined as 40.7 °C.
For GATTGGCGAAAGCCCATC (((.(((....))).))), in data set [1], the folding enthalpy was -17 kcal/mol. For the same sequence, the Tm in data set [2] was 38.4 °C.
For GATTGGGCGAAAGCCATC (((..(((....)))))) the same measures were -8.31 kcal/mol and 26.8 °C.
The corresponding values for GATTGTGGAAACGCAATC (((((.(....).))))) are -35.5 kcal/mol and 47.2 °C.
For GATTTACGAAAGTAGATC (((.(((....))).))) the same measures were -29.5 kcal/mol and 41.9 °C.
Regarding GATTTCCCGAAAGGGATC (((..(((....)))))), the folding enthalpy in data set [1] was -10.4 kcal/mol. The Tm in data set [2] came out at 26.2 °C.
On to GATTTCCGAAAGGAGATC (((.(((....))).))), for which the folding enthalpy in data set [1] was -34.3 kcal/mol. Moreover, the Tm in data set [2] stood at 46.8 °C.
Consider GATTTCGGAAACGAAGTC ((.((((....)))).)), for which the folding enthalpy in data set [1] was -23.8 kcal/mol. The Tm in data set [2] stood at 39.3 °C.
The corresponding values for GATTTCGGAAACGAGATC (((.(((....))).))) are -30 kcal/mol and 41.6 °C.
Take GATTTGGAAACAAATC ((((((....)))))): the folding enthalpy in data set [1] was -40.2 kcal/mol. The Tm in data set [2] came to 48.5 °C.
On to GATTTGGGAAACCAGATC (((.(((....))).))), for which, in data set [1], the folding enthalpy is -35.9 kcal/mol. Further, the Tm in data set [2] was determined as 37.7 °C.
The corresponding values for GATTTGGGAAACTAAATC (((((.(....).))))) are -26.6 kcal/mol and 36.6 °C.
With GATTTTGGAAACAAAGTC ((.((((....)))).)), in data set [1], the folding enthalpy was -27.5 kcal/mol. The Tm in data set [2] was 35.3 °C.
Regarding GCAAACGAAAGTTAATGC ((((((....)))..))), the folding enthalpy in data set [1] was -14.7 kcal/mol. Moreover, in data set [2], the Tm was found to be 30.6 °C.
